High-throughput results: PubChem, several laboratories
Rows were chosen to be rich in hits. Some 1.5% of all compounds tested hit in one or more screens of this group.
CaV13 FRET inh = Disruptors of the CACNA1D IQ motif to Ca2+-dependent inactivation inhibitor domain association, primary screening, Förster resonance energy transfer in intact living …; HEK cells, CFP/YFP FRET ICDI-IQ, plate reader, 10 min; percent FRET-ratio fall versus neutral wells; inhibition, % at 12.3 µM; 340,000 compounds, 0.098% hits;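 active means mean replicate inhibition of at least 30% and at least 1% of replicates passing that level; inconclusive means only one of the two criteria is met; inactive means neither criterion is met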;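 further: 0% = median of the neutral control wells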
Hck-Nef inh = inhibitors of Nef-activated human Hck kinase, primary screen, biochemical, Z-Lyte FRET, 384-well, Hck-YEEI; 220,000 compounds, 0.68% hits; inhibition, % at 20 µM; Recombinant Hck-YEEI plus Nef, Z-Lyte FRET kinase assay;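 active means Hck-Nef kinase inhibition above about 50%, limit read from the data; inactive means inhibition below that limit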;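 further: 0% = DMSO with Hck plus Nef and 100% = Hck alone without Nef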
RanGTP-Imp inh = inhibitors of RanGTP-importin-beta interaction, primary screen, biochemical, FRET, CFP-Ran, YFP-importin-beta, homogeneous; Ran GTPase (GTP-bound) - importin-beta complex; cell-free CFP-Ran/YFP-importin-beta FRET ratio; inhibition, % (no concentration beside the values); 300,000 compounds, 1.1% hits; AID 2216, 2009;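 active means more than half of the replicate wells show a fall in the fluorescence ratio signal beyond about 16%, limit read from the data, passing the limit was not always enough; inconclusive means exactly half of the replicate wells pass the set limit; inactive means fewer than half of replicates pass the limit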;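 further: 0% = DMSO wells and 100% = Ran loaded with GDP instead of GTP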
Runt-CBFb FRET = inhibitors of RUNX1 Runt–CBFb binding, primary screen, biochemical, FRET, Cerulean-Runt, Venus-CBFb, uHTS | inhibition, % at 20 µM | 220,000 compounds, 0.46% hits | Cerulean-Runt/Venus-CBFb FRET ratio 530/480, 1 h | Runt-related transcription factor 1 (Homo sapiens) + Core-binding factor subunit beta … | AID 1496, 2009;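 active means inhibition over about 50% at 20 µM in the single-dose screen, limit read from the data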;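 further: 0% = DMSO wells and 100% = excess unlabeled CBFb competitor control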
Target sequence (Q01196 whole entry, looked up): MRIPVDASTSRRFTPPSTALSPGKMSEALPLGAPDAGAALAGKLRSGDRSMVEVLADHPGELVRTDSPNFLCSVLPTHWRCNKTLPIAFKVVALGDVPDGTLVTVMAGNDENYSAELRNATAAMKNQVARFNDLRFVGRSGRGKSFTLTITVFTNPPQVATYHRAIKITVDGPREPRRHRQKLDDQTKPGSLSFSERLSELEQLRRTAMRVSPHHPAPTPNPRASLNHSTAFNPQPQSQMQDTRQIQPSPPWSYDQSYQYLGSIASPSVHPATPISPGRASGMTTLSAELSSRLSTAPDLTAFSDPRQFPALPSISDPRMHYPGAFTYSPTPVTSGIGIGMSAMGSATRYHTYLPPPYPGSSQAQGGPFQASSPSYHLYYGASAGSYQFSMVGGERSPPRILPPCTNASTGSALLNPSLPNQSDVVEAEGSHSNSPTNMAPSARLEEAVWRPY
Target sequence (Q13951 whole entry, looked up): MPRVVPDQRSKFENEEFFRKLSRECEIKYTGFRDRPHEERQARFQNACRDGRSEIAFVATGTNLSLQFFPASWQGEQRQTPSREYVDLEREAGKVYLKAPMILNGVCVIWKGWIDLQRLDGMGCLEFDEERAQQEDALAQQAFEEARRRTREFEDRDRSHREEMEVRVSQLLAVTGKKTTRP
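test system = Cerulean-tagged RUNX1 Runt domain (FRET donor) fusion protein | reagent = Venus-CBFb binding partner, 100 nM | incubation = protein complex preformed 1 h, compound exposure 1 h, room temperature, dark | detection = FRET fluorescence | read-out basis = loss of energy transfer signal | controls = 5 µM unlabeled CBFb as full-inhibition high control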
Runt-SMMHC FRET = inhibitors of RUNX1 Runt–CBFb-SMMHC binding, primary screen, biochemical, FRET, Cerulean-Runt, Venus-CBFb-SMMHC, uHTS. Cerulean-Runt/Venus-CBFb-SMMHC FRET ratio 530/480, 1 h. AID 1434, 2008. inhibition, % at 20 µM. 220,000 compounds, 0.74% hits;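 active means mean inhibition across duplicate retests at 20 µM reaching about 50%, limit read from the data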;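 further: 0% = DMSO wells and 100% = wells with excess untagged CBFb-SMMHC; inhibitors lower the FRET ratio by blocking Runt binding to CBFb-SMMHC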
* hit, by the source's call; ? = inconclusive; nt = no result shown; + = active, no number.

SMILES	CaV13 FRET inh	Hck-Nef inh	RanGTP-Imp inh	Runt-CBFb FRET	Runt-SMMHC FRET
CC(C)c1nnc(NC(=O)Cc2cccs2)s1	-6	-6	2	-2	3
CCCCCC(O)CCCC(=O)O (centres undefined)	-5	nt	nt	nt	nt
O=C(CCS(=O)(=O)c1ccccc1)Nc1cccc(-c2nc3ccccc3s2)c1	-15	-1	4	-2	3
CCOC(=O)c1ccc(S(=O)(=O)N2CCC(N3CCCCCC3)CC2)cc1	-5	nt	nt	nt	nt
Cc1ccc(CNC(=O)c2ccc3c(=O)[nH]c4c(C(=O)NCC5CCCO5)sc(=S)n4c3c2)cc1 (centres undefined)	-15	57*	3	nt	-26
CCOc1ccc(CNc2ccc3c(c2)ncn3C(C)(C)C)cc1	-4	nt	19*	nt	nt
Cc1cc2cc(C#N)c(NCCNC(=S)NCCCN3CCOCC3)nc2cc1C	?	14	?	43	88*
Cc1ccccc1-c1cc(C(=O)O)n(CC2CC(c3cccnc3)=NO2)n1 (centres undefined)	-12	nt	nt	nt	nt
N#CC(C#N)=C/C=C(\Nc1ccc(Cl)cc1)c1ccc(Cl)cc1	-4	16	66*	11	-2
COC(=O)C1=CN(Cc2ccc(OC)c(OC)c2)C=C(C(=O)OC)C1c1cccc(F)c1	79*	nt	?	nt	nt
COc1cccc(/C(O)=C2/C(=O)C(=O)N(c3cc(C)on3)C2c2cccs2)c1 (centres undefined)	nt	1	1	77*	145*
CCOCCCn1c(=N)c(S(=O)(=O)c2ccc(C)cc2)cc2c(=O)n3cc(C)ccc3nc21	14	nt	158*	nt	nt
COC(=O)c1c(NC(=O)C(C)(C)C)sc2c1CCN(Cc1ccccc1)C2	-5	nt	32*	nt	nt
Cn1c(N)c(C(=O)CSc2nnc(C3CC3)n2-c2ccccc2)c(=O)n(C)c1=O	-2	nt	nt	nt	nt
CCCn1c2ccccc2c2cnn(CC(=O)NCCN(C)C)c(=O)c21	-2	nt	20*	nt	nt
COc1cc(OC)cc(C(=O)Nc2ccn(C)n2)c1	-15	nt	nt	nt	nt
Cn1c(C(=O)N2CCc3ccccc3C2)cc2c(=O)n3ccccc3nc21	-5	29	1	21	79*
CN(C)S(=O)(=O)c1ccc2[nH]cc(/C=C/c3nc4ccccc4c(=O)n3-c3ccccc3)c2c1	-7	1	29*	-46	-35
COc1cc(/C=C2\CCCc3c2nc2ccccc2c3C(=O)O)cc(Br)c1O	-5	nt	0	nt	nt
Nc1nc(N)c(N=Nc2ccc(Cl)cc2)c(=O)[nH]1	1	-3	-3	2	-3
NS(=O)(=O)c1ccc(N/N=C/c2ccc(O)c(O)c2O)c([N+](=O)[O-])c1	-7	51*	nt	43	65*
COc1ccc(-c2cc(C(=O)OCC(=O)NC3CC3)c3ccccc3n2)cc1	-5	nt	nt	nt	nt
CC(C)C[C@H]1CN(CCCC[C@@H]2CNC(=O)C(=O)N2CCc2ccccc2)C(=O)C(=O)N1Cc1ccccc1	-6	nt	nt	nt	nt
N#C/C(=C\c1ccco1)c1nc2ccccc2s1	-7	6	7	-9	-10
O=C(N/N=C/c1sc(=O)[nH]c1-[n+]1ccccc1)c1ccccc1[O-]	-5	-20	-4	2	-13
SMILES	CaV13 FRET inh	Hck-Nef inh	RanGTP-Imp inh	Runt-CBFb FRET	Runt-SMMHC FRET
CCN(CC)CCCNc1nc2cc(OC)c(OC)cc2c2nc(-c3cccnc3)nn12	-3	-3	-4	0	1
C=CCn1c(-c2csc(-c3ccccc3)n2)n[nH]c1=S	-6	1	1	17	10
N=c1c(C(=O)NC2CCCCC2)cc2c(=O)n3ccccc3nc2n1Cc1ccccc1	11	nt	180*	nt	nt
Cc1cc(C)n(-c2nc3ccccc3nc2Nc2ccc3[nH]c(=O)[nH]c3c2)n1	-10	-1	32*	-3	-8
CCC(=O)Nc1cccc(C2=NOC3(C2)C[C@@H](C(N)=O)N(C(=O)C(c2ccccc2)c2ccccc2)C3)c1 (some centres undefined)	-9	25	26*	-3	0
CC12CCC(=O)N1C(C(=O)Nc1nc3ccccc3s1)CS2 (centres undefined)	-5	nt	nt	nt	nt
CSc1ccc(Cn2c(C)c(C(=O)NCc3cccc(C)c3)sc2=O)cc1	-9	nt	nt	nt	nt
CCSc1ccc(-c2nn(-c3ccccc3)cc2/C=C(/C#N)C(=O)NCCCOC)cc1	-3	0	nt	24	60*
COC(=O)c1c(NC(C)=O)sc2c1CCN(Cc1ccccc1)C2	-6	nt	91*	nt	nt
CC(=O)OC[C@@H]1CN(Cc2ccccc2)C[C@H](n2cnc3c(NC4CC4)ncnc32)O1	-11	nt	nt	nt	nt
O=c1[nH]c(N/N=C\c2ccc3c(c2)OCO3)nc2ccccc12	-4	21	16*	37	16
N#CC1=C(N)Oc2cc(N)ccc2C1c1ccccc1F (centres undefined)	-1	nt	121*	nt	nt
CCN(CC)CCN1C(=O)C(O)=C(C(=O)c2ccco2)C1c1ccccn1 (centres undefined)	-6	0	59*	9	10
CCOc1ccc(CNc2ccc3c(c2)ncn3C)cc1	-4	0	9	11	4
COC1CCN(Cc2c(C(=O)N3CCN(C4CCCCC4)CC3)nc3ccccn23)CC1	nt	nt	104*	nt	nt
Cc1cccc(C(=O)N(C(=O)c2cccc(C)c2)N(C)C)c1	-5	nt	nt	nt	nt
CCn1cnc2c(Nc3cccc(Cl)c3)nc(C#N)nc21	-6	nt	nt	nt	nt
OC1CCCN(Cc2ccc3ccc4cccc5ccc2c3c45)C1 (centres undefined)	nt	3	41*	nt	9
COc1ccc(OC)c(/C=C2\SC(=S)N(NS(=O)(=O)c3ccccc3)C2=O)c1	-20	nt	-6	nt	nt
Nn1cnc2c(c1=O)C1(CCCCC1)Cc1ccccc1-2	-19	3	26*	-2	-4
COc1ccc(C(=O)N/C(=C/c2ccc(Cl)cc2)C(=O)Nc2ccc(C(=O)O)cc2)cc1	-6	nt	5	nt	nt
CCN(CC)CCN1C(=O)C(=O)/C(=C(/O)c2cccc(OC)c2)C1c1ccccn1 (centres undefined)	-4	2	43*	1	-5
C=CCn1c(=O)c(C#N)cc2c(=O)n3ccccc3nc21	nt	155*	75*	10	79*
Cc1cccn2c(=O)c3cc(S(=O)(=O)c4ccc(Br)cc4)c(=N)n(C4CCCCC4)c3nc12	-14	nt	1	nt	nt
Cc1cc(C(=O)O)ccc1-c1ccc(/C=C2\NC(=O)N(Cc3ccc(F)cc3)C2=O)o1	-2	47	65*	116*	80*
COc1cc(/C=c2\s/c(=C\C(=O)C(C)(C)C)[nH]c2=O)cc(OC)c1OC	-10	22	-1	-20	-63
